Common to all, as to set-up: species or system Mycolicibacterium smegmatis
Assay [1] is described as follows: In vitro inhibition of recombinant Mycobacterium smegmatis Arylamine N-Acetyltransferase (MSNAT) -catalyzed acetylation of isoniazid (INH). In outline:
(§1)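 Pure recombinant M. smegmatis NAT acetylating isoniazid with acetyl CoA as donor. Acetyl CoA hydrolysis rate followed with 5,5'-dithio-bis(2-nitrobenzoic acid), reading the thio-2-nitrobenzoic acid product spectrophotometrically at 412 nm. Half-maximal inhibitory concentration (IC50) taken from this rate.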

Assay [2] in a line: In vitro inhibition of recombinant Mycobacterium smegmatis N-Acetyltransferase (MSNAT) -catalyzed acetylation of isoniazid (INH). In outline: as §1
The nature of assay [3]: Inhibition constant of Mycobacterium smegmatis N-Acetyltransferase (MSNAT) -catalyzed acetylation with respect to isoniazid.
Assay [4] is described as follows: In vitro inhibition of recombinant Mycobacterium smegmatis Arylamine N-Acetyltransferase (MSNAT) -catalyzed acetylation of isoniazid (INH); not active. In outline: as §1

SMILES strings stand for the structures. A value given as a limit tells only on which side of the number the result lay.

Turning to `O=C1NC(=O)/C(=C2\CN(Cc3ccc(/C=C/c4ccccc4)cc3)S(=O)(=O)c3ccccc32)S1`, in assay [1], the IC50 (as a rule, the concentration at which inhibition is half-maximal) was 29 µM and the inhibition constant Ki (as a rule, a dissociation constant, usually derived from enzyme kinetics or from competition with a known ligand) came out at 14 µM.
With `O=C1NC(=O)/C(=C2\CN(Cc3ccc4ccccc4c3)S(=O)(=O)c3ccccc32)S1`, in assay [2], the IC50 is 78 µM. This compound also displayed a Ki in assay [3] of 70 µM.
Take `O=C1NC(=O)/C(=C2\CN(Cc3ccccn3)S(=O)(=O)c3ccccc32)S1`: in assay [1], the IC50 was over 100 µM.
On to `O=C1NC(=O)/C(=C2\CN(Cc3ccccc3)S(=O)(=O)c3ccccc32)S1`, for which the IC50 in assay [1] is over 100 µM.
Still for that read-out and setting: the figure for `C=C(C)CCN1C/C(=C2/SC(=O)NC2=O)c2ccccc2S1(=O)=O` is over 100 µM.
Same read-out and setting: then `CN1C/C(=C2/SC(=O)NC2=O)c2ccccc2S1(=O)=O`, with over 100 µM.
On to `CCCCCCCCN1C/C(=C2/SC(=O)NC2=O)c2ccccc2S1(=O)=O`, for which, in assay [1], the IC50 was 61 µM and the Ki was determined as 43 µM.
On to `O=C1NC(=O)/C(=C2\CN(Cc3ccc(-c4ccccc4)cc3)S(=O)(=O)c3ccccc32)S1`, for which, in assay [1], the IC50 turned out to be 20 µM and the Ki came out at 14.4 µM.
With `O=C1NC(=O)/C(=C2\CNS(=O)(=O)c3ccccc32)S1`, the IC50 in assay [1] is over 100 µM.
On to `O=C1CN(Cc2ccc3ccccc3c2)S(=O)(=O)c2ccccc21`, for which, in assay [4], the IC50 result is listed as “Not Active”.
On to `O=C1NC(=O)/C(=C2\CN(CC3CC3)S(=O)(=O)c3ccccc32)S1`, for which, in assay [1], the IC50 was over 100 µM.
On to `CCC(CC)CN1C/C(=C2/SC(=O)NC2=O)c2ccccc2S1(=O)=O`, for which the half-maximal inhibitory concentration (IC50) in assay [1] turned out to be 92 µM.
Same read-out and setting: the figure for `O=C1NC(=O)/C(=C2\CN(CCC3CCCCC3)S(=O)(=O)c3ccccc32)S1` is 82 µM; for `O=C1NC(=O)/C(=C2\CN(CC3CCCCC3)S(=O)(=O)c3ccccc32)S1` it is 205 µM.
`CCCCCCCCCCN1C/C(=C2/SC(=O)NC2=O)c2ccccc2S1(=O)=O`: in assay [1], the IC50 was 22 µM and the Ki came out at 14.7 µM.
For `O=C1NC(=O)/C(=C2\CN(Cc3ccc(Br)cc3)S(=O)(=O)c3ccccc32)S1`, in assay [1], the IC50 is 65 µM.
Turning to `O=C1NC(=O)/C(=C2\CN(Cc3ccc(Cl)s3)S(=O)(=O)c3ccccc32)S1`, in assay [1], the IC50 came to 33 µM and the Ki was found to be 26.7 µM.
Consider `O=C1NC(=O)/C(=C2\CN(CCOc3ccccc3)S(=O)(=O)c3ccccc32)S1`, for which the IC50 in assay [1] was over 100 µM.
With `O=C1CSC(=O)N1` [THIAZOLIDINEDIONE], the IC50 entry in assay [4] was “Not Active”.
